From PubChem BioAssay
In the library only some 2.9% were active in any assay of this set; here they are far more common.
Runt-SMMHC FRET: Runt domain-CBFb-SMMHC interaction inhibition. Q01196+Q13951. Cerulean-Runt/Venus-CBFb-SMMHC FRET ratio 530/480, 1 h. inhibition, % at 20 µM. actives 0.74% (n = 220,000);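 active means mean inhibition across duplicate retests at 20 µM reaching about 50%, limit read from the data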;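 further: 0% = DMSO wells and 100% = wells with excess untagged CBFb-SMMHC; inhibitors lower the FRET ratio by blocking Runt binding to CBFb-SMMHC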
Runt-CBFb FRET: inhibitors of human RUNX1 Runt domain binding to CBFb; AID 1496; Q01196+Q13951; actives 0.46% (n = 220,000); Cerulean-Runt/Venus-CBFb FRET ratio 530/480, 1 h; inhibition, % at 20 µM;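 active means inhibition over about 50% at 20 µM in the single-dose screen, limit read from the data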;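 further: 0% = DMSO wells and 100% = excess unlabeled CBFb competitor control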
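Assay system: Cerulean-Runt domain / Medium: Tris 50 mM pH 7.5, KCl, K2SO4, 0.01% BSA / Timing: protein complex preformed 1 h, compound exposure 1 h, room temperature, dark / Measured by: FRET, excitation 422 nm, emission at 530 and 480 nm / Evaluation: loss of energy transfer signal / Control set: 5 µM unlabeled CBFb as full-inhibition high control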
AI-2 QS mod: modulators of Vibrio harveyi AI-2 quorum sensing system; AID 2094; actives 0.4% (n = 300,000); activity change, % at 7.5 µM; Vibrio harveyi JMH597 AI-2 luminescence/OD600 ratio, 9 h; hits give low values; strain lacks LuxN and CqsS sensors; 0 = neutral-control median; in the data active means activity change below about -75%, passing the limit was not always enough;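 further: luminescence divided by OD600 gain over 9 h not by final OD600 alone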
RanGTP-Impb inh: disruptors of Ran-importin-beta complex formation – biochemical, FRET, CFP-Ran, YFP-importin-beta, homogeneous, primary screen | cell-free CFP-Ran/YFP-importin-beta FRET ratio | inhibition, % (test concentration not listed) | actives 1.1% (n = 300,000);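 active means more than half of the replicate wells show a fall in the fluorescence ratio signal beyond about 16%, limit read from the data, passing the limit was not always enough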;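 further: 0% = DMSO wells and 100% = Ran loaded with GDP instead of GTP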
KLK7 zymogen act: proKLK7 (human) activation, primary screen | P49862 | actives 0.9% (n = 370,000) | activation, % at 7 µM | purified proKLK7, EDANS-DABCYL substrate fluorescence; 100% is mature enzyme control, 0% vehicle | AID 652039;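 active means activation above the mean of all tested compounds plus 3 SD, computed per campaign excluding outliers beyond control limits, cut at about 13% in these data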
Wee1 degr inh: human Wee1 degradation inhibition, primary screen | HeLa Luc-Wee1K328M stability, luciferase luminescence; 100% = proteasome inhibitor MG132 effect | reporter increase, % at 5 µM | actives 1.2% (n = 220,000);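 active means activation above the mean of all tested compounds plus 3 SD, set per screening run, cut at about 8.8% in these data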;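 further: cells exposed to compound for 20 h before luminescence read; 0% = DMSO alone and 100% = MG132 at 30 µM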
Target sequence (P30291 whole entry K328M): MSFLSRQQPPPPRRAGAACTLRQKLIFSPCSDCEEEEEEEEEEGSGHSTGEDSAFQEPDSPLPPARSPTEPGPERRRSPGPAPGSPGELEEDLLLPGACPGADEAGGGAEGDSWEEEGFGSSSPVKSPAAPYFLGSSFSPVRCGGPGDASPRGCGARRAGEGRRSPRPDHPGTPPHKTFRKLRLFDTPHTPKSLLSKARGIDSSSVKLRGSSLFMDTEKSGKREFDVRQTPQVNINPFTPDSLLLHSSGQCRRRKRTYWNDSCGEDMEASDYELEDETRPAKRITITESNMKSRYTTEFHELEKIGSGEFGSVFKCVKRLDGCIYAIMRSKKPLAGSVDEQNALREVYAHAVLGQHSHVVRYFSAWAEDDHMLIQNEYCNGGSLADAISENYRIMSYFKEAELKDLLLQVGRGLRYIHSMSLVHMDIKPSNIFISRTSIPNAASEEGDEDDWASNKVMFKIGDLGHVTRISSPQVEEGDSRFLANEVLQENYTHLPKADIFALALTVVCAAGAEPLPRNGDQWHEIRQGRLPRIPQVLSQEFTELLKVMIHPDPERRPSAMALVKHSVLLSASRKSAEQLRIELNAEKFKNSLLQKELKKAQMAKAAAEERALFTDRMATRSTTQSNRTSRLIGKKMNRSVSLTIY
proKLK7 act conf: confirmation of human kallikrein-7 zymogen activators; actives 68% (n = 3,200); purified proKLK7, EDANS-DABCYL substrate fluorescence; scaled: vehicle 0, mature enzyme 100; shares compounds with KLK7 zymogen act; activation, % at 7 µM;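 active means activation, as change over the incubation, above the mean of all tested compounds plus 3 SD, cut at about 13% in these data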
EDANS-DABCYL int: fluorescence interference counter-screen for KLK7 activators; shares compounds with KLK7 zymogen act; EDANS-DABCYL substrate fluorescence interference, no enzyme, 4 h; solvent 0%, active enzyme control 100%; actives 80% (n = 3,200); activation, % at 7 µM;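 active means activation above the all-compound mean plus 3 SD, ignoring values outside control-based bounds, cut at about 4.8% in these data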;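 further: value is the 4 h activation minus the activation read at time zero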
K7 EDANS ctr: EDANS fluorescence interference in dose response, no enzyme. shares compounds with KLK7 zymogen act. EDANS-DABCYL peptide fluorescence interference. EC50, µM. actives 20% (n = 250). AID 720493;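 active means compounds that raise the fluorescence signal in this interference counterscreen, with EC50 at or below 10 µM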;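 further: intact quenched peptide substrate alone read at 355 nm excitation and 520 nm emission; signal is fluorescence gain from T0 to T4 after four hours at room temperature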
Numbers without * were called inactive; ? = inconclusive; · = not tested or not shown.

SMILES	Runt-SMMHC FRET	Runt-CBFb FRET	AI-2 QS mod	RanGTP-Impb inh	KLK7 zymogen act	Wee1 degr inh	proKLK7 act conf	EDANS-DABCYL int	others
Cc1cc(=O)oc2c(C)c(OC(=O)c3ccco3)ccc12	·	·	8	1	85*	·	601*	620*
CCOC(=O)CC1C(=O)NCCN1C(=O)c1cc2c(=O)n3ccccc3nc2s1 (configuration not stated)	22	14	11	-2	·	-2	·	·
N#Cc1c(-c2cccnc2)cc(-c2ccccc2)nc1N	4	2	12	2	13*	2	14*	13*
CC(C)C(=O)Nc1nnc(SCC(=O)NC2CCCC2)s1	·	·	-4	-4	1	·	·	·
COc1ccccc1NS(=O)(=O)c1cccc(-n2c(O)c(C=Nc3ccccc3C(=O)O)c3ccccc3c2=O)c1	3	-3	18	2	2	2	·	·
COc1ccc(C(=O)N(C)[C@H]2C[C@H]3c4[nH]c5ccccc5c4CCN3C(=O)[C@H]2CO)cc1	·	·	·	·	44*	·	51*	57*
CC1CC(Nc2cccc(O)c2)=CC(=O)O1 (configuration not stated)	-2	3	23	?	13*	3	1	0
CN(C)c1cccc2c(S(=O)(=O)NC(=O)[C@H]3O[C@@H](n4cnc5c(N)ncnc54)[C@H](O)[C@@H]3O)cccc12	·	·	·	·	25*	·	35*	23*	K7 EDANS ctr=8.8*
COc1cc2c(cc1OC)CN(CC(=O)NC(=O)NCc1ccccc1)CC2	-2	-2	7	-2	15*	0	3	4.4*
CCN1CCN(Cc2c(O)ccc3c2O/C(=C\C=C\c2ccccc2)C3=O)CC1	-252	-44	17	-320	5	1	·	·
COc1ccc(S(=O)(=O)NCCc2cn3nc(C)c(C)nc3n2)cc1C	·	·	4	11	33*	·	37*	45*
COc1cccc(NC(=O)CN(C)CC(=O)Nc2ccc(Cl)cc2[N+](=O)[O-])c1	-8	-5	7	1	0	-1	·	·
Cc1nc(SCC(=O)CC(=O)OC(C)C)c(C#N)c(C)c1C	8	4	-8	3	40*	-1	63*	57*
CCN(CC)c1ccc2c(c1)OC(N)=C(C#N)C2c1cccnc1 (configuration not stated)	-194	·	34	-127	1	0	·	·
N#CC1=C(N)Oc2cc(N)ccc2C1c1ccccc1Cl (configuration not stated)	·	·	27	133*	20*	·	4	5.8*
COc1ccc(-c2ccc(CN3C(C)C(=O)N(Cc4cn(CCC5OCCCO5)nn4)CCS3(=O)=O)cc2)cc1 (configuration not stated)	·	·	·	·	1	·	·	·
CCOc1ccc(C(=O)Nc2ccc3nc(N4CCN(CC)CC4)cc(C)c3c2)cc1	·	·	6	0	38*	·	217*	192*
CC(O)COc1ccc(/C(=N/O)c2ccccc2)cc1 (configuration not stated)	2	-3	-22	-3	1	-1	·	·
CCOC(=O)c1nn(-c2cccc(C)c2)c2nc(-c3ccccc3)c(C#N)c(=O)n12	1	0	11	0	1	0	·	·
CC(=O)Nc1ccc(NC(=O)CSc2ccc([N+](=O)[O-])cn2)cc1	-2	1	16	1	-1	0	·	·
CCOc1ccc2nc(NCCNC(=O)CC)c(C#N)cc2c1	95*	10	31	2	29*	-1	40*	44*
C/C(=N\N=c1/sc2ccccc2n1C)c1ccccn1	-4	-1	10	0	1	3	·	·
NC(=O)c1ccccc1	-1	0	11	1	0	-1	·	·
c1ccc(Cn2ccc3ccc(-c4ccc5ccn(Cc6cccc(-c7ccsc7)c6)c5c4)cc32)cc1	·	·	·	·	-1	·	·	·
CCc1ccc(NC(=O)CN(c2ccc(OC)cc2)S(=O)(=O)c2c(C)[nH]c(=O)[nH]c2=O)cc1	·	·	6	1	0	·	·	·
SMILES	Runt-SMMHC FRET	Runt-CBFb FRET	AI-2 QS mod	RanGTP-Impb inh	KLK7 zymogen act	Wee1 degr inh	proKLK7 act conf	EDANS-DABCYL int	others
Cc1ccccc1C=Nc1ccccc1C(N)=O	4	0	2	0	18*	3	28*	29*
CCOc1ccc(/C=C/c2nc(C#N)c(NCCCOC)o2)cc1	·	·	16	-3	-15	·	·	·
C=CCc1c(C)nc(-c2ccccc2)nc1N/N=C/c1ccccc1	3	-2	8	1	14*	-1	1	1
COCCn1c(N)c(C#N)c2nc3ccccc3nc21	57*	108*	75	71*	62*	4	60*	72*
Cc1cc(Cl)c(S(=O)(=O)NC(C(=O)O)C(C)C)cc1OCC(=O)NC1CCCCC1 (configuration not stated)	-1	2	33	1	0	8	·	·
COc1ccc2[nH]c(=O)c(C(c3nnnn3CC3CCCO3)N3CCc4ccccc4C3)cc2c1 (configuration not stated)	8	27	26	-1	20*	1	11	9.9*
COc1ccc(CCn2c(=N)c(C(=O)NCC3CCCO3)cc3c(=O)n4ccccc4nc32)cc1 (configuration not stated)	·	·	24	0	1	·	·	·
CCOC(=O)c1ccc(N2CCN(C(C)=O)CC2)c(NC(=O)c2cccnc2)c1	2	-2	19	-3	0	-2	·	·
CCCCCCCCN1C(=O)[C@H](CC(=O)N2CCN(C(=O)OCC)CC2)C[C@@]2(C(=O)OC)CCCCC=C12	·	·	·	·	0	·	·	·
CCN1CCN(c2cc(C)c3cc(NC(=S)N4CCN(c5ccccc5)CC4)ccc3n2)CC1	2	1	24	7	10	2	·	·
COCCCNC(=O)C[C@H]1C[C@@]2(C(=O)OC)C(=C[C@H](C3CCCC3)O[C@@H]2C)N(Cc2ccco2)C1=O	·	·	·	·	0	·	·	·
CCOC(=O)CSc1nc(N)c(C#N)c(-c2ccc(OCC)cc2)c1C#N	-2	0	18	-6	13*	2	-53	-64
CCOC(=O)COc1ccc2c(c1)C(=O)CC1(CCN(C(C)=O)CC1)O2	5	2	33	4	22*	2	26*	43*
CCCc1cc(=O)oc2cc(OC(=O)CN3C(=O)NC4(CCCC4)C3=O)ccc12	·	·	61	·	62*	·	224*	193*
O=C(NCCN1CCOCC1)c1ccc(NS(=O)(=O)c2cccc([N+](=O)[O-])c2)cc1	·	·	11	3	0	·	·	·
